We go through 23 compounds from ChEMBL document CHEMBL4196053, “Endoperoxide-8-aminoquinoline hybrids as dual-stage antimalarial agents with enhanced metabolic stability” (Eur J Med Chem, 2018).

Data set [1] concerns Plasmodium berghei. Put plainly: Antiplasmodial activity against luciferase expressing Plasmodium berghei sporozoites infected in human HuH7 cells at 10 uM preincubated for 1 hr followed by parasite infection measured after 48 hrs by bioluminescence analysis relative to control. The format is functional. An outline of the steps:
(§1)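 Huh-7 hepatoma cells (1.0 × 10^4/well) seeded the day before. Compound-containing medium added about 1 h before infection with fresh firefly luciferase-expressing P. berghei sporozoites from Anopheles stephensi salivary glands, then spun 1700 g for 5 min. DMSO vehicle in controls. Parasite load read by bioluminescence 48 h post-infection. Initial screen at fixed concentrations; EC50 from nonlinear regression of normalized dose-response data.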

Another data set has as its system Plasmodium falciparum. Put plainly: Antiplasmodial activity against chloroquine resistant Plasmodium falciparum W2 erythrocytic ring stage after 48 hrs using hypoxanthine by flow cytometric analysis. The data set is classed as functional, organism-based. Conditions: W2, 48 h. Summed up: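 Ring-stage W2 P. falciparum synchronized with 5% sorbitol, about 1% parasitemia in human erythrocytes. Cells fixed in 2% formaldehyde, stained with 1 nM YOYO-1, infected cells counted by flow cytometry. IC50 taken against untreated controls; two experiments, four replicates each.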
Background: A flow cytometer gives signals particle by particle.

Data set [2] is described as follows: Cytotoxicity against human Caco2 cells assessed as reduction in cell viability after 72 hrs by neutral red dye based assay. The following applies: Caco-2 cells. Summed up: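 CaCo-2 cells grown in RPMI-1640 with 10% FBS and antibiotic-antimycotic at 37°C, 5% CO2. Exposed once confluent for 72 h to compound diluted in medium, organic solvent ≤1%. Medium then removed and cells washed with PBS.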

The subject of data set [3] is Plasmodium berghei. Put plainly: Antiplasmodial activity against luciferase expressing Plasmodium berghei sporozoites infected in human HuH7 cells at 2 uM preincubated for 1 hr followed by parasite infection measured after 48 hrs by bioluminescence analysis relative to control. The format is functional. An outline of the steps: as §1
Data set [4] has as its system Plasmodium berghei. Nature of the data set: Antiplasmodial activity against luciferase expressing Plasmodium berghei infected in human HuH7 cells preincubated for 1 hr followed by parasite infection measured after 48 hrs by bioluminescence analysis. The data set is classed as functional, organism-based. Conditions: Huh-7. Summed up:
as §1

Another data set relates to Huh-7. Nature of the data set: Cytotoxicity against human HuH7 cells assessed as reduction in cell viability at 10 uM after 48 hrs by Alamar blue assay. The following applies: huh-7, 48 h. The format is cell-based. Summed up:
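Huh-7 cells seeded and infected with P. berghei sporozoites as in the liver-stage assay, with compound added about 1 h before infection and DMSO vehicle in controls. Host cell viability read by AlamarBlue fluorescence 48 h post-infection.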

A short description of data set [5]: Intrinsic clearance in rat liver microsomes assessed per mg protein at […] in presence of NADPH by HPLC analysis. The data set is classed as ADME, microsome. The following applies: read-out: CLH. On the technique in general: Liver microsomes are vesicles of endoplasmic reticulum, rich in cytochrome P450 enzymes.
A short description of data set [6]: Half life in rat liver microsomes at […] in presence of NADPH by HPLC analysis. The data set is classed as ADME, microsome.
Data set [7] is described as follows: Selectivity index, ratio of CC50 for human Caco2 cells to IC50 for chloroquine resistant Plasmodium falciparum W2 erythrocytic ring stage. The following applies: Caco-2 cells, read-out: Ratio CC50/IC50. The format is toxicity.

SMILES strings stand for the structures. Active and inactive are the calls of the source. The rule behind the calls is not given here. A value given as a limit tells only on which side of the number the result lay.

Consider `COc1cc(NC(C)CCCNC(=O)C2CCC3(CC2)OOC2(OO3)C3CC4CC(C3)CC2C4)c2ncccc2c1-c1ccc(C)cc1` (stereo unspecified), for which the result in the data set with Plasmodium berghei [1] was Active. The EC50 (as a rule, the midpoint of the concentration-response curve) with Plasmodium falciparum is 141 nM; with Plasmodium berghei [4], 1650 nM. The cytotoxic concentration (CC50) – broadly, the concentration at which the toxic effect on the cells reaches its halfway point – at 72 h in data set [2] was more than 50000 nM. The Activity in the data set on Plasmodium berghei [3] is listed as more than 50%; in the data set with Huh-7, “Non-Toxic”. The microsomal CLint in data set [5] worked out at 15.9 µL/min/mg. Further, the half-life (as a rule, the time in which the quantity being followed falls by half) in [6] was determined as 87 min.
Consider `COc1cc(NC(C)CCCNC(=O)C2CCC3(CC2)OOC2(OO3)C3CC4CC(C3)CC2C4)c2ncccc2c1-c1ccsc1` (stereo unspecified), for which the selectivity ratio in data set [7] was more than 600. In the data set on Plasmodium berghei [1], the outcome was Active. Besides, the EC50 in the data set on Plasmodium falciparum stood at 45 nM; in the data set on Plasmodium berghei [4], 2110 nM. For the same compound, the 50% cytotoxic concentration (CC50) at 72 h in data set [2] was more than 50000 nM. Moreover, the Activity in the data set on Plasmodium berghei [3] is more than 50%; with Huh-7 it was “Non-Toxic”. The microsomal CLint in data set [5] was found to be 37.4 µL/min/mg. Also, the half-life in [6] came out at 37 min.
`CCOC(=O)C1CCC2(CC1)OOC1(OO2)C2CC3CC(C2)CC1C3` (stereo unspecified): the 50% effective concentration (EC50) in the data set with Plasmodium berghei [4] stood at 17300 nM.
Regarding `COc1cc(NC(C)CCCN)c2ncccc2c1-c1ccc(C)cc1` (stereo unspecified), the EC50 stood at 2350 nM with Plasmodium falciparum and 5430 nM in the data set on Plasmodium berghei [4].
On to `COc1cc(NC(=O)C2CCC3(CC2)OOC2(OO3)C3CC4CC(C3)CC2C4)c2ncccc2c1-c1ccc(F)cc1` (stereo unspecified), for which a half-maximal response with Plasmodium falciparum (EC50) required 916 nM. For the same compound, in data set [5], the microsomal CLint was 23.1 µL/min/mg. Moreover, the half-life in data set [6] stood at 60 min.
Regarding `COc1cc(NC(C)CCCNCC2CCC3(CC2)OOC2(OO3)C3CC4CC(C3)CC2C4)c2ncccc2c1-c1ccsc1` (stereo unspecified), the result in the data set with Plasmodium berghei [1] and in the data set with Plasmodium berghei [3] was Active. Moreover, the response with Plasmodium falciparum was half-maximal at 81 nM (EC50). Besides, the Activity entry in the data set with Huh-7 is reported as “Toxic”.
`COc1cc(NCCCCCNC(=O)C2CCC3(CC2)OOC2(OO3)C3CC4CC(C3)CC2C4)c2ncccc2c1-c1ccc(F)cc1` (stereo unspecified): the outcome with Plasmodium berghei [1] was Active. Besides, the EC50 was 17 nM in the data set with Plasmodium falciparum and 1640 nM in the data set with Plasmodium berghei [4]. Further, the Activity with Plasmodium berghei [3] is listed as more than 50%; in the data set on Huh-7 it was “Non-Toxic”. Besides, the microsomal CLint in [5] was found to be 55.4 µL/min/mg. The half-life in data set [6] was found to be 25 min.
Regarding `COc1cc(NC(=O)C2CCC3(CC2)OOC2(OO3)C3CC4CC(C3)CC2C4)c2ncccc2c1-c1ccc(Cl)cc1` (stereo unspecified), the Activity with Plasmodium berghei [1] stood at 37%. In addition, in the data set on Plasmodium falciparum, the EC50 came out at 4190 nM. Also, the microsomal CLint in data set [5] was 11.1 µL/min/mg. Further, the half-life in data set [6] was 125 min.
Take `COc1cc(NC(C)CCCNCC2CCC3(CC2)OOC2(OO3)C3CC4CC(C3)CC2C4)c2ncccc2c1-c1ccc(F)cc1` (stereo unspecified): the outcome in the data set on Plasmodium berghei [1] and with Plasmodium berghei [3] was Active. This compound registered an EC50 with Plasmodium falciparum of 99 nM. Also, the Activity entry with Huh-7 is “Toxic”.
For the compound `COc1cc(NC(C)CCCNCC2CCC3(CC2)OOC2(OO3)C3CC4CC(C3)CC2C4)c2ncccc2c1-c1ccc(Cl)cc1` (stereo unspecified), the result in the data set with Plasmodium berghei [1] and with Plasmodium berghei [3] was Active. Moreover, the CC50 at 72 h in [2] was 13200 nM. The Activity entry in the data set with Huh-7 is given as “Toxic”.
For the compound `COc1cc(NC(C)CCCNC(=O)C2CCC3(CC2)OOC2(OO3)C3CC4CC(C3)CC2C4)c2ncccc2c1-c1ccoc1` (stereo unspecified), the selectivity ratio in data set [7] was more than 600. In the data set on Plasmodium berghei [1], the result was Active. In addition, the EC50 with Plasmodium falciparum is 76 nM; in the data set with Plasmodium berghei [4], 2350 nM. Moreover, the CC50 at 72 h in data set [2] was more than 50000 nM. Besides, the figures for the Activity in the data set on Plasmodium berghei [3] and in the data set with Huh-7 were more than 50% and “Non-Toxic”, respectively.
`COc1cc(NC(=O)C2CCC3(CC2)OOC2(OO3)C3CC4CC(C3)CC2C4)c2ncccc2c1-c1ccc(Br)cc1` (stereo unspecified): the Activity with Plasmodium berghei [1] amounted to 35%. The same compound yielded an EC50 in the data set on Plasmodium falciparum of 5670 nM. Also, the microsomal CLint in [5] stood at 11.2 µL/min/mg. Besides, the half-life in data set [6] is 124 min.
The compound `C[C@@H]1CC[C@H]2[C@@H](C)C(=O)O[C@@H]3O[C@@]4(C)CC[C@@H]1[C@]32OO4` [ARTEMISININ] gave a half-maximal effective concentration (EC50) in the data set on Plasmodium falciparum of 10 nM.
Consider `COc1cc(NCCCCNC(=O)C2CCC3(CC2)OOC2(OO3)C3CC4CC(C3)CC2C4)c2ncccc2c1-c1ccc(F)cc1` (stereo unspecified), for which, in the data set with Plasmodium berghei [1], the outcome was Active. Also, the EC50 with Plasmodium falciparum was found to be 15 nM; in the data set with Plasmodium berghei [4], 1110 nM. Moreover, the CC50 at 72 h in data set [2] was found to be 10200 nM. For the same compound, the figures for the Activity in the data set with Plasmodium berghei [3] and with Huh-7 were more than 50% and “Non-Toxic”, respectively. Also, the microsomal CLint in data set [5] came to 92.4 µL/min/mg. The half-life in [6] came to 15 min.
Consider `COc1cc(NC(C)CCCNCC2CCC3(CC2)OOC2(OO3)C3CC4CC(C3)CC2C4)c2ncccc2c1-c1ccoc1` (stereo unspecified), for which the result in the data set on Plasmodium berghei [1] and with Plasmodium berghei [3] was Active. Also, the EC50 with Plasmodium falciparum turned out to be 120 nM. Moreover, the Activity entry with Huh-7 is listed as “Toxic”.
Regarding `COc1cc(NC(C)CCCNC(=O)C2CCC3(CC2)OOC2(OO3)C3CC4CC(C3)CC2C4)c2ncccc2c1-c1ccc(Br)cc1` (stereo unspecified), the selectivity ratio in data set [7] is more than 1000. Further, the result with Plasmodium berghei [1] was Active. Moreover, the EC50 worked out at 61 nM with Plasmodium falciparum and 4440 nM in the data set on Plasmodium berghei [4]. Also, in data set [2], the half-maximal cytotoxic concentration (CC50) at 72 h is more than 50000 nM. Also, the Activity with Plasmodium berghei [3] is listed as more than 50%; in the data set on Huh-7, “Non-Toxic”.
As to `COc1cc(NC(C)CCCNCC2CCC3(CC2)OOC2(OO3)C3CC4CC(C3)CC2C4)c2ncccc2c1-c1ccc(C)cc1` (stereo unspecified), the result with Plasmodium berghei [1] and with Plasmodium berghei [3] was Active. The same compound gave an EC50 in the data set with Plasmodium falciparum of 176 nM. The CC50 at 72 h in data set [2] was determined as 11700 nM. For the same compound, in the data set with Huh-7, the Activity entry is “Toxic”.
Consider `COc1cc(NC(C)CCCNCC2CCC3(CC2)OOC2(OO3)C3CC4CC(C3)CC2C4)c2ncccc2c1-c1ccccc1` (stereo unspecified), for which the outcome with Plasmodium berghei [1] and with Plasmodium berghei [3] was Active. In the data set with Plasmodium falciparum, the response was half-maximal at 92 nM (EC50). Besides, the Activity result in the data set on Huh-7 is “Toxic”.
On to `COc1cc(NC(C)CCCNC(=O)C2CCC3(CC2)OOC2(OO3)C3CC4CC(C3)CC2C4)c2ncccc2c1-c1ccccc1` (stereo unspecified), for which the result with Plasmodium berghei [1] was Active. Further, the EC50 came out at 204 nM in the data set on Plasmodium falciparum and 1690 nM in the data set with Plasmodium berghei [4]. Also, the CC50 at 72 h in data set [2] is more than 50000 nM. The values for the Activity in the data set with Plasmodium berghei [3] and in the data set on Huh-7 were more than 50% and “Non-Toxic”, respectively. In data set [5], the microsomal CLint was 33 µL/min/mg. For the same compound, the half-life in data set [6] turned out to be 42 min.
For the compound `COc1cc(NC(=O)C2CCC3(CC2)OOC2(OO3)C3CC4CC(C3)CC2C4)c2ncccc2c1-c1ccccc1` (stereo unspecified), the Activity with Plasmodium berghei [1] amounted to 52%. For the same compound, the response in the data set with Plasmodium falciparum was half-maximal at 287 nM (EC50). For the same compound, the microsomal CLint in [5] is 33 µL/min/mg. For the same compound, in [6], the half-life worked out at 42 min.
With `COc1cc(NCCCNC(=O)C2CCC3(CC2)OOC2(OO3)C3CC4CC(C3)CC2C4)c2ncccc2c1-c1ccc(F)cc1` (stereo unspecified), in the data set with Plasmodium berghei [1], the result was Active. In addition, the EC50 stood at 15 nM in the data set with Plasmodium falciparum and 2610 nM with Plasmodium berghei [4]. Besides, the Activity in the data set on Plasmodium berghei [3] is recorded as more than 50%; in the data set with Huh-7 it was “Non-Toxic”. Besides, in data set [5], the microsomal CLint came to 39.6 µL/min/mg. In addition, the half-life in data set [6] amounted to 35 min.
As for `COc1cc(NC(C)CCCNC(=O)C2CCC3(CC2)OOC2(OO3)C3CC4CC(C3)CC2C4)c2ncccc2c1Br` (stereo unspecified), in the data set on Plasmodium berghei [1], the outcome was Active. This compound also displayed an EC50 with Plasmodium falciparum of 16 nM. In addition, the Activity in the data set with Plasmodium berghei [3] is more than 50%; in the data set on Huh-7, “Toxic”. The microsomal CLint in data set [5] worked out at 99 µL/min/mg. Also, the half-life in data set [6] is 14 min.
As for `COc1cc(NC(C)CCCNCC2CCC3(CC2)OOC2(OO3)C3CC4CC(C3)CC2C4)c2ncccc2c1-c1ccc(C(F)(F)F)cc1` (stereo unspecified), the Activity in the data set with Plasmodium berghei [1] is recorded as 62%; in the data set with Huh-7, “Toxic”. Further, the response in the data set with Plasmodium falciparum was half-maximal at 19 nM (EC50). Further, the CC50 at 72 h in data set [2] amounted to 10300 nM. Further, in the data set with Plasmodium berghei [3], the outcome was Active.
